The results in this text go back to ChEMBL document CHEMBL1143649, “New clerodane diterpenoids from Laetia procera (Poepp.) Eichler (Flacourtiaceae), with antiplasmodial and antileishmanial activities” (Bioorg Med Chem Lett, 2005).

Data set [1] concerns MCF7. The data set can be described thus: Cytotoxic activity against human MCF-7 cells. It is filed as cell-based.
Data set [2] has as its system Leishmania amazonensis. Nature of the data set: Antileishmanial activity against leishmania amazonensis axenic amastigotes stage. The class given is functional.
The subject of data set [3] is Plasmodium falciparum. The data set can be described thus: Antiplasmodial activity for Plasmodium falciparum F32. It is filed as functional. In short, it runs like this: (§1)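 Tested against P. falciparum strains FcB1 and F32, with chloroquine as the positive control. Values are means ± SD from independent experiments.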
Data set [4] relates to Plasmodium falciparum. Nature of the data set: Antiplasmodial activity for Plasmodium falciparum FcB1. The class given is functional. In short, it runs like this:
as §1

The subject of data set [5] is Leishmania amazonensis. Nature of the data set: Antileishmanial activity against leishmania amazonensis promastigotes stage. It is filed as functional.
Data set [6] deals with MCF7. Nature of the data set: Ratio of cytotoxic activity against human MCF-7 cells to that of antiplasmodial activity against Plasmodium falciparum FcB1. The class given is functional. The method, boiled down: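 Cytotoxic activity on the MCF7 human tumour line divided by antiplasmodial activity on P. falciparum FcB1.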

With `C=C/C(C)=C/C[C@]1(C)[C@H](C)C[C@H](OC)[C@@]2(C=O)C(C=O)=C[C@H](OC(=O)C(C)CC)C[C@@H]12` (some centres not stated), the Activity is 9.6 µM in the data set with MCF7 [1]; 30.3 µM in the data set with Leishmania amazonensis [2]; 6.04 µM in the data set with Plasmodium falciparum [3]; 3.79 µM in the data set with Plasmodium falciparum [4]; 50.9 µM in the data set on Leishmania amazonensis [5]. For the same molecule, the Ratio in the data set on MCF7 [6] amounted to 2.7.

As to `C=C/C(C)=C/C[C@]1(C)[C@H](C)C[C@H](O)[C@@]23C(=C[C@H](OC(=O)C(C)CC)C[C@@H]12)C(OC(C)=O)OC3OC(C)=O` (some centres not stated), the Activity in the data set with MCF7 [1] was 1.54 µM; in the data set on Leishmania amazonensis [2], 5.98 µM; in the data set on Plasmodium falciparum [3], 0.62 µM; with Plasmodium falciparum [4], 0.54 µM; in the data set with Leishmania amazonensis [5], 11.1 µM. For the same molecule, the Ratio with MCF7 [6] amounted to 2.2.

On to `C=C/C(C)=C/C[C@]1(C)[C@H](C)C[C@H](OC)[C@@]23C(=C[C@H](OC(=O)C(C)CC)C[C@@H]12)C(OC(C)=O)OC3OC(C)=O` (some centres not stated), for which the Activity in the data set with MCF7 [1] worked out at 4.38 µM; in the data set on Leishmania amazonensis [2], 47.4 µM; in the data set on Plasmodium falciparum [3] it was 0.58 µM; in the data set with Plasmodium falciparum [4], 0.66 µM; in the data set with Leishmania amazonensis [5], 10.9 µM. In addition, in the data set on MCF7 [6], the Ratio is reported as 6.8.

With `C=C/C(C)=C/C[C@]1(C)[C@H](C)C[C@H](O)[C@@]23C(=C[C@@H](OC(=O)C(C)CC)C[C@@H]12)C(OC(C)=O)OC3OC(C)=O` (some centres not stated), the Activity in the data set on MCF7 [1] is 0.85 µM; with Leishmania amazonensis [2], 10.5 µM; with Plasmodium falciparum [3], 0.57 µM; in the data set with Plasmodium falciparum [4] it was 0.59 µM; with Leishmania amazonensis [5], 11 µM. Moreover, the Ratio with MCF7 [6] was 1.3.

Take `C=C/C(C)=C/C[C@]1(C)[C@H](C)C[C@H](OC(=O)c2ccccc2)[C@@]23C(=C[C@H](OC(=O)C(C)CC)C[C@@H]12)C(OC(C)=O)OC3OC(C)=O` (some centres not stated): the Activity is 27.3 µM with MCF7 [1]; over 200 µM in the data set with Leishmania amazonensis [2]; 4.66 µM with Plasmodium falciparum [3]; 5.35 µM in the data set on Plasmodium falciparum [4]; over 200 µM in the data set with Leishmania amazonensis [5]. Also, in the data set with MCF7 [6], the Ratio is reported as 4.6.

Regarding `CCCCCCCC/C=C\CCCCCC[C@@H]1C(=O)O[C@@H](C)[C@H]1O`, the Activity in the data set on MCF7 [1] was determined as 65.9 µM; in the data set on Leishmania amazonensis [2] it was 129 µM; with Plasmodium falciparum [3], 57.6 µM; in the data set on Plasmodium falciparum [4], 27.5 µM; in the data set with Leishmania amazonensis [5], 111 µM. Moreover, the Ratio in the data set with MCF7 [6] is 2.1.

As to `C=C/C(C)=C/C[C@]1(C)[C@H](C)C[C@H](OC(=O)c2ccccc2)[C@@]23C(=C[C@H](OC(=O)C(C)C)C[C@@H]12)C(OC(C)=O)OC3OC(C)=O` (some centres not stated), the Activity with MCF7 [1] is 17.8 µM; with Leishmania amazonensis [2], over 200 µM; with Plasmodium falciparum [3] it was 4.44 µM; in the data set on Plasmodium falciparum [4], 6.08 µM; in the data set with Leishmania amazonensis [5] it was over 200 µM. The Ratio with MCF7 [6] was determined as 3.1.

In the case of `C[C@@H]1[C@H](O)[C@@H](C)/C=C/C=C/C=C/C=C/C=C/C=C/C=C/[C@H](O[C@@H]2O[C@H](C)[C@@H](O)[C@H](N)[C@@H]2O)C[C@@H]2O[C@](O)(C[C@@H](O)C[C@@H](O)[C@H](O)CC[C@@H](O)C[C@@H](O)CC(=O)O[C@H]1C)C[C@H](O)[C@H]2C(=O)O` [AMPHOTERICIN B], the Activity in the data set with Leishmania amazonensis [2] and with Leishmania amazonensis [5] was 0.3 µM each time.

Regarding `CCN(CC)CCCC(C)Nc1ccnc2cc(Cl)ccc12` (configuration not stated) [CHLOROQUINE], the Activity is 0.06 µM in the data set on Plasmodium falciparum [3] and 0.145 µM with Plasmodium falciparum [4].

As to `COc1cccc2c1C(=O)c1c(O)c3c(c(O)c1C2=O)C[C@@](O)(C(=O)CO)C[C@@H]3O[C@H]1C[C@H](N)[C@H](O)[C@H](C)O1` [DOXORUBICIN], the Activity in the data set on MCF7 [1] is 0.4 µM.
